In ChEMBL document CHEMBL1126267, “A novel synthesis and potent antiinflammatory activity of 4-hydroxy-2(1H)-oxo-1-phenyl-1,8-naphthyridine-3-carboxamides” (1992) one finds inhibition in vivo and Swelling data, which are given here for five molecules.

Holding throughout (assay type): functional
What all share (settings): route oral

For assay [1], the system named is Rattus norvegicus. Briefly: Compound was tested for the inhibition of rat reversed passive Arthus pleurisy after peroral administration of 100 mg/kg dose at 0.37 mL of exudate volume with 0.46 mL of control (injected intrapleurally). Summed up: (§1)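 Male Wistar rats (about 250 g) were given compound orally before the antiserum. Under ether anesthesia, 0.2 mL rabbit anti-egg albumin antiserum was injected intrapleurally. After 30 min, egg albumin (15 mg/100 g body weight in 0.1 mL saline) was given iv. Rats were killed 4.5 h later and the thoracic cavity was rinsed with 5 mL saline. Exudate volume and infiltrated cell number were measured, with inhibition % versus controls as mean ± SEM.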

Assay [2] relates to Rattus norvegicus. Briefly: Inhibition of Zymosan-induced rat's paw edema(ZPE) after peroral administration of 100 mg/kg dose. Summed up: (§2)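 Male Wistar rats (about 150 g) were dosed orally with compound suspended in 5% arabic gum, 1 h before a subplantar hind-paw injection of 0.1 mL saline. The irritant was 1% zymosan for 33 or 1% λ-carrageenin for 34. Paw volume was measured by plethysmograph before dosing and at 4 h (zymosan) or 3 h (carrageenin). Swelling is relative to initial volume, as mean ± SEM. % inhibition is versus the control group's mean swelling.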

Assay [3] has as its system Rattus norvegicus. In words: Compound was tested for the inhibition of rat reversed passive Arthus pleurisy after peroral administration of 100 mg/kg dose at 1.59+/-0.13*10e6 no of cells with 2.17*10e6 cells of control. Summed up: as §1
In assay [4] the test system is Rattus norvegicus. In words: Antiinflammatory activity on Carrageenan rat's paw edema(CPE) after peroral administration of 100 mg/kg dose with control swelling of 64.2%. In general terms: In the carrageenan paw model, swelling and tenderness develop within hours.
Assay [5] has as its system Rattus norvegicus. In words: Antiinflammatory activity on Zymosan-induced rat's paw edema(ZPE) after peroral administration of 100 mg/kg dose with control swelling of 71.7%. Summed up:
(§3)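 Male Wistar rats weighing about 150 g were dosed orally with compound suspended in 5% arabic gum. 1 h later, 1% zymosan in 0.1 mL saline was injected subplantarly into the hind paw. Paw volume was measured by plethysmograph before dosing and 4 h after zymosan, with edema as the volume difference. Inhibition % was derived from mean swelling versus the control group.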

The subject of assay [6] is Rattus norvegicus. Briefly: Inhibition of carrageenan-induced rat's paw edema (CPE) after peroral administration of 100 mg/kg dose. Summed up:
as §2

Assay [7] relates to Rattus norvegicus. In words: Compound was tested for the inhibition of rat reversed passive Arthus pleurisy after peroral administration of 100 mg/kg dose at 0.33 mL of exudate volume with 0.46 mL of control (injected intrapleurally). Summed up:
as §1

In assay [8] the test system is Rattus norvegicus. In words: Compound was tested for the inhibition of rat reversed passive Arthus pleurisy after peroral administration of 100 mg/kg dose at 1.69*10e6 no of cells with 2.17*10e6 cells of control. Summed up: as §1
In assay [9] the test system is Rattus norvegicus. In words: Antiinflammatory activity on Carrageenan rat's paw edema(CPE) after peroral administration of 100 mg/kg dose with control swelling of 81.0%.
Assay [10] concerns Rattus norvegicus. Briefly: Antiinflammatory activity on Zymosan-induced rat's paw edema(ZPE) after peroral administration of 100 mg/kg dose with control swelling of 52.2%. Summed up: as §3
Assay [11] concerns Rattus norvegicus. In words: Antiinflammatory activity on Carrageenan rat's paw edema(CPE) after peroral administration of 100 mg/kg dose with control swelling of 73.7%.
The test system of assay [12] is Rattus norvegicus. Briefly: Antiinflammatory activity on Zymosan-induced rat's paw edema(ZPE) after peroral administration of 100 mg/kg dose with control swelling of 72.9%. Summed up: as §3

What is called inhibition in vivo is the drop in the measured response relative to a control, in per cent. Consider `O=C(Nc1cnccn1)c1c(O)c2cccnc2n(-c2ccccc2)c1=O`, for which the inhibition in vivo at 100 mg/kg amounted to 24.3% in assay [1], 29.6% in assay [2], 26.7% in [3] and 21.2% in assay [6]. The Swelling in assay [4] is 50.6%; in assay [5], 50.5%.
For the molecule `O=C(Nc1ccccn1)c1c(O)c2cccnc2n(-c2ccccc2)c1=O`, the inhibition in vivo at 100 mg/kg in assay [2] is -13.5%; in assay [6], 14.6%. Besides, the results for the Swelling in assay [4] and in [5] were 54.8% and 81.4%, respectively.
For `O=C(NC1CCN(Cc2ccccc2)CC1)c1c(O)c2cccnc2n(-c2ccccc2)c1=O`, the inhibition in vivo at 100 mg/kg in assay [7] amounted to 32.4%; in assay [2] it was 1.7%; in assay [8], 22.1%; in assay [6], 1.2%. Moreover, the Swelling in assay [9] turned out to be 80.8%; in assay [10], 51.3%.
With `Nc1ccc(NC(=O)c2c(O)c3cccnc3n(-c3ccccc3)c2=O)cc1`, the inhibition in vivo at 100 mg/kg in assay [2] is -5.5%; in assay [6], 0%. The Swelling turned out to be 79% in assay [11] and 76.9% in [12].
For the molecule `O=C(Nc1ccccc1)c1c(O)c2cccnc2n(-c2ccccc2)c1=O`, the inhibition in vivo at 100 mg/kg is 4.6% in assay [2] and -15% in assay [6]. Also, the results for the Swelling in assay [4] and in [5] were 73.8% and 68.4%, respectively.
